Here are results for one compound from ChEMBL document CHEMBL1133169, “A light-inactivated antibiotic” (2000).

As a reminder, the MIC is the smallest concentration in the dilution series that meets the test's criterion for growth inhibition. Lower therefore signals inhibition by little substance.

What all share (assay type): functional
Test [1] in a line: Minimum inhibitory activity towards Bacillus subtilis ATCC 33608. Summed up:
(§1)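 Broth microdilution in Mueller-Hinton broth, inoculum 5 × 10^5 CFU/mL. MIC taken as the lowest antibiotic concentration preventing growth, judged by absence of turbidity after 24 h at 37 °C.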

The test system of test [2] is Enterococcus faecalis. Nature of the test: Minimum inhibitory activity towards Enterococcus faecalis ATCC 29212. The essentials:
as §1

In test [3] the test system is Klebsiella pneumoniae. Briefly: Minimum inhibitory activity towards Klebsiella pneumoniae ATCC 10031. The essentials: as §1
For test [4], the system named is Staphylococcus aureus. Nature of the test: Minimum inhibitory activity towards Staphylococcus aureus ATCC 25923. The essentials:
as §1

Each structure is given as a SMILES string. ≈ marks a conversion by molar mass, not a printed value.

Take `CC(=O)OCC1=C(C(=O)O)N2C(=O)[C@@H](NC(=O)[C@@H](Cc3ccccc3)NNC(=O)OCc3ccccc3[N+](=O)[O-])C2SC1` (some centres undefined): the minimum inhibitory concentration (MIC) in test [1] was 2 µg/mL (≈ 3.26 µM); in test [2], more than 32 µg/mL; in test [3], 32 µg/mL (≈ 52.2 µM); in test [4], 1 µg/mL (≈ 1.63 µM).
